Many of the other results were omitted from the sample, so hits are more common in it than they were.
L major viab: reduces viability of Leishmania major promastigotes | resazurin fluorescence viability | inhibition, % at 10 µM | 9% of 200,000 active | AID 1063; in the data active = inhibition above about 50%;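 note: promastigotes grown with compound for 44 hours at 28 °C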
Hsp70 activator: transcriptional activators of Hsp70; AID 1203; HeLa Hsp70 promoter luciferase reporter, luminescence; scaled: vehicle 0, proteasome-inhibitor control 100%; activation, % at 10 µM; 0.04% of 200,000 active;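 active = activation above the mean across all tested compounds plus 3 SD, cutoff set per campaign, cut at about 5.5% in these data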;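 note: 100% = MG132 at 30 µM as the positive control and 0% = DMSO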
HSF1 activator: increases HSF-1 driven luciferase reporter signal; NIH3T3-HGL HSF-1 luciferase reporter, MG132, 8 h; 100% = twice DMSO control signal; activation, % at 9 µM; 1.7% of 300,000 active;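 active = mean replicate activation of at least 50% with a set share of replicates each reaching 50%; inconclusive = only one of those two conditions met; inactive = mean below 50% and too few replicates reaching it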;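 note: 0% = median of the neutral control wells and 100% = twice that signal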
T cruzi repl: blocks replication of Trypanosoma cruzi; T. cruzi beta-gal in NIH3T3, luminescence, 90 h; inhibition, % (no concentration beside the values); 1.4% of 300,000 active;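 active = mean inhibition across valid replicates above about 55%, limit read from the data; inconclusive = mean below that limit but half or more replicates reach it; inactive = mean below it, under half of replicates reach it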;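 note: signal also drops with host cell toxicity which is not excluded here; 0% = plate median of DMSO wells and 100% = zero luminescence signal; higher percent means less beta-gal luminescence so fewer parasites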
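Material: NIH/3T3 host cells with β-galactosidase reporter T. cruzi; Input: 5,000 host fibroblasts per well; Medium: DMEM, 2% fetal bovine serum; Compound: 50 nL DMSO compound solution per well; Schedule: 3 h host attachment, then at least 90 h co-culture; Detection: luminescent β-galactosidase signal after 60 min lysis.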
HSF1 inh: HSF1 inhibition; NIH3T3-HGL HSE-luciferase, MG132-induced, luminescence 8 h; hits give low values; activity change, negative = inhibition, % at 7.5 µM (by protocol); 0.77% of 300,000 active; AID 2098;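 active = more than half of replicate wells show activity change below -50%, luminescence cut by over half; inconclusive = some wells, but at most half, below -50%; inactive = no replicate well below -50%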;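 note: luciferase reports HSF-1 transcriptional activity via heat shock element; 0% = median of DMSO wells and -100% = zero luminescence signal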
Starred values were filed as active, the others as inactive; ? = inconclusive; nt = no result given.

SMILES	L major viab	Hsp70 activator	HSF1 activator	T cruzi repl	HSF1 inh
N#Cc1cc(NC2CCCC2)c([N+](=O)[O-])cc1C#N	61*	0	-6	-4	-2
CCOC(=O)c1ccccc1Oc1c(F)c(F)nc(NCCO)c1F	82*	1	9	-13	-8
CC(C#N)Sc1ncnc2sc(-c3ccccc3)cc12 (configuration not stated)	nt	nt	27	-1	19
C1=CCC(CN2CCN(C3CCCCCC3)CC2)CC1 (configuration not stated)	90*	0	7	34	0
COc1ccc(/C=N/NC(=O)c2nc(-c3ccccc3)n(-c3ccccc3)n2)c(O)c1	99*	0	11	17	3
COc1cc(C(C)=O)ccc1OCCN1CCC(Cc2ccccc2)CC1	90*	0	-6	34	-5
COc1ccc(OC(C)C(=O)NC2CCCCCC2)cc1 (configuration not stated)	nt	nt	-9	-7	0
CN(C)C(CNC(=O)c1ccc(-c2ccccc2)cc1)c1ccccc1 (configuration not stated)	nt	nt	24	-2	14
O=c1c2c(nc3cc(-c4ccc(F)cc4)[nH]n13)CCC2	-5	0	-5	1	-4
CC1CCC(NC(=O)c2cc3c(s2)CCCC3)CC1 (configuration not stated)	nt	nt	31	4	20
O=C(/C=C/c1ccccc1[N+](=O)[O-])NCCN1C(=O)S/C(=C\c2ccc(F)cc2)C1=O	-5	0	20	-29	17
CC(NC(=O)Cc1ccc(Br)cc1)c1ccccc1 (configuration not stated)	nt	nt	20	-3	4
COc1cccc(C2NC(=O)N(CCCC(=O)O)C(C)=C2C(=O)OCc2ccccc2)c1 (configuration not stated)	nt	nt	7	-12	2
Cc1cc2ncc(C(=O)Nc3ccsc3C(=O)O)c(C)n2n1	0	0	9	-19	-4
Cc1ccc(-c2noc(CCC(=O)Nc3ccccc3C)n2)cc1	0	0	-4	-8	-2
O=C(CCc1ccccc1)c1ccc2c(c1)OCCCO2	-2	0	?	-7	27
CCOc1ccc(CCNC(=O)CSc2ncn[nH]2)cc1OCC	nt	nt	-20	-14	-6
COc1ccc(C/C(N)=N/OC(=O)c2cccs2)cc1	0	0	22	4	23
Cc1ccc(OCc2nnc(SCc3cc(=O)[nH]c4ccccc34)n2-c2ccccc2)cc1	73*	0	10	7	-1
CCn1c(C)nc2cc(C(=O)N/N=C/c3ccc(O)c(O)c3O)ccc21	-11	0	13	34	-3
O=C(N1CCN(Cc2ccccc2)CC1)C12CC3CC(CC(C3)C1)C2	-1	0	-12	18	-3
Cc1ccc2c(CN(C)Cc3ccccc3)cc(=O)oc2c1C	nt	nt	74*	11	40
Cc1ccc(C(=O)NCCSc2ccc(Cl)cc2)cc1S(=O)(=O)Nc1ccccc1	97*	0	11	54	25
COC(=O)CSc1nc2cc(OC)ccc2cc1C#N	-3	1	58*	-6	31
NS(=O)(=O)c1ccc(N/N=C/c2cn(-c3ccccc3)nc2-c2ccccc2)c([N+](=O)[O-])c1	3	0	-17	40	-8
SMILES	L major viab	Hsp70 activator	HSF1 activator	T cruzi repl	HSF1 inh
Cc1cn(CC(=O)c2ccccc2)c2ccccc12	nt	nt	5	2	-1
Cc1ccccc1C(=O)Nc1ccnn1C1CCN(C(=O)c2ccoc2)CC1	nt	nt	-13	-16	-2
C/C(=C\C(=O)c1cccnc1)Nc1ccc(O)cc1	99*	0	-16	-16	-4
Nc1nc(Nc2ccc(Cl)cc2)nc2ccccc12	93*	0	nt	36	nt
Cc1cc(C)n(CCCNC(=O)CCNS(=O)(=O)c2ccccc2C(F)(F)F)n1	nt	nt	3	8	-4
CCc1ccc(N/C(SCc2cccc(F)c2)=C(/C#N)C(=O)NCc2ccco2)cc1	26	0	29	57*	5
Cc1cc(=O)[nH]c(SCC(=O)N2CCCC(C)C2)n1 (configuration not stated)	nt	nt	5	-7	4
O=C1C=C(Nc2ccccc2)C(=O)c2ccccc21	100*	0	96*	3	61
CCOC(=O)c1sc(Nc2nc(C)cc(OC)n2)nc1C	56*	0	5	23	-2
CCOc1ccccc1CN1CCCC(CNS(=O)(=O)c2ccc(OC)cc2)C1 (configuration not stated)	nt	nt	13	2	3
Cc1ccc(S(=O)(=O)N2CCN(CC(=O)N/N=C/C=C/c3ccccc3)CC2)cc1	2	0	32	-15	13
CCCn1c(CNc2ccc(Br)cc2)nc2ccccc21	97*	0	19	50	19
NS(=O)(=O)c1ccc(CNC(=O)C2(c3ccc(Cl)cc3)CC2)cc1	85*	1	0	0	-4
Cc1ccc(Cl)cc1-n1c(SCC(=O)NCCC2=CCCCC2)nc2n[nH]c(C)c2c1=N	nt	nt	56*	31	33
COc1ccc(Cl)cc1NC(=O)CCNS(=O)(=O)c1cccc2nonc12	nt	nt	-8	9	4
CCOC(=O)C1(CCOc2ccccc2)CCN(CCCn2cccn2)CC1	79*	0	7	12	-2
COC(=O)c1c(NC(=O)Cc2ccccc2)sc2c1CCN(C(C)C)C2	nt	nt	-3	-4	-3
O=C(COc1ccccc1Cl)Nc1ccc(Cl)cn1	-14	0	106*	-10	59
COc1ccc(-c2cc(C(F)(F)F)nc(S(=O)(=O)CCCC(=O)Nc3cccc(O)c3)n2)cc1OC	4	0	260*	-41	186
CC1=C(C(=O)N2CCOCC2)C(c2ccc(C)cc2)NC(=S)N1 (configuration not stated)	-6	0	-2	-14	-4
COc1ccc(C(NC(=O)C(C)C)c2c(O)ccc3ccccc23)cc1OC (configuration not stated)	99*	0	13	5	-1
CCCCCNC(=O)C1CCC(Cn2c(=S)[nH]c3ccccc3c2=O)CC1 (configuration not stated)	2	0	85*	41	28
Cc1ccc(NC(=O)C2CCCN2c2nn3c(=O)cc(C)nc3s2)cc1 (configuration not stated)	nt	nt	10	-9	-1
CC1CCN(c2ccc(NC(=S)NC(=O)c3ccco3)cc2)CC1	-4	0	61*	24	14
CC(C)(C)c1ccc2c(c1)C(=O)c1ccccc1C2=O	-6	0	4	4	-3
O=C(NC1CCCCC1)C(c1cccs1)N(C(=O)Cc1c[nH]c2ccccc12)c1ccc(F)cc1 (configuration not stated)	75*	0	51*	57*	39
O=C(Cn1ncc(Cl)c(Cl)c1=O)N1CCc2ccccc21	87*	2	29	82*	-5
Cc1cc2nc3c(=O)n(C4CCCCC4)c(=O)[nH]c3nc2cc1N	45	0	nt	nt	nt
Cn1c(Sc2ccc([N+](=O)[O-])cc2C(F)(F)F)nnc1-c1ccccc1	62*	0	8	?	2
CC1CN(CCCCSc2ccc(Cl)cc2)CC(C)O1 (configuration not stated)	nt	nt	-4	3	-5

Screens deposited in PubChem BioAssay by several laboratories.
